The values below come from ChEMBL document CHEMBL1137766, “Synthesis and biological evaluation of 3,4,6-triaryl-2-pyranones as a potential new class of anti-breast cancer agents” (Bioorg Med Chem, 2009).

In general, IC50 refers to the concentration needed to halve the response being measured.

Active and inactive are the calls of the source. No cut-off for these calls is given here.

Data set [1] concerns MCF7. Kind of data set: Antiproliferative activity against human MCF7 cells expressing estrogen receptor after 48 hrs by MTT assay. The format is functional, cell-based. The following applies: MCF7, 48 h. A digest of the protocol: (§1)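 MTT reduction: 1 × 10⁴ cells/well seeded in DMEM with 10% FBS, incubated 24 h at 37 °C in CO₂. Compounds diluted in culture medium and applied for 48 h. MTT (5 mg/mL stock) added for 4 h, formazan dissolved in DMSO, absorbance read at 540 nm. IC50 taken from growth inhibition. Vehicle control 0.001% DMSO.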
A general note: Tetrazolium assays rely on reduction of a dye to a coloured formazan, in cell work by metabolically active cells.

The target in data set [2] is T1, Estrogen receptor (Homo sapiens) (UniProt P03372).
T1 sequence (whole entry): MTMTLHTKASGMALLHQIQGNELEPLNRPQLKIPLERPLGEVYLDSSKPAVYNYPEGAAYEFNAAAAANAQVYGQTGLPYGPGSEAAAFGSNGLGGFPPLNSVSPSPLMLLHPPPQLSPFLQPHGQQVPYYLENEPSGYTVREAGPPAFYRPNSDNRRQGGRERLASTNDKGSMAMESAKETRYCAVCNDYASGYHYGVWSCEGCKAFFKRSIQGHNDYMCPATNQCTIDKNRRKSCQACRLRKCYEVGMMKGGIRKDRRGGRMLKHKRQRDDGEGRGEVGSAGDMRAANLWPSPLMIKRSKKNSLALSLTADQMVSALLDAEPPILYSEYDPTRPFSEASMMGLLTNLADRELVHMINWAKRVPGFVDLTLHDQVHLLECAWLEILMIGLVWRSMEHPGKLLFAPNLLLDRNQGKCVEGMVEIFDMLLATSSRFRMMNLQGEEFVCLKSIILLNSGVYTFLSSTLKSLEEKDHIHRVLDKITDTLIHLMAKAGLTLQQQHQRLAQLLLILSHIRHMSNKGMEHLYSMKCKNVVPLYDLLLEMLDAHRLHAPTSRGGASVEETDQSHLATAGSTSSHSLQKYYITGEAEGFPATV
Description: Transactivation of ERalpha expressed in african green monkey COS7 cells at 5 uM after 24 hrs by luciferase reporter gene assay. Type of data set: cell-based. The following applies: COS-7. Put shortly: (§2)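 Cos-7 cells, 40,000 per well, seeded 24 h before co-transfection with 200 ng pGL3-Gal4Tk-Luc reporter plus ERα or ERβ expression plasmid and pRL-CMV. Compounds given, then cells harvested 24 h post-transfection for dual-luciferase assay. Firefly signal normalised to Renilla and GFP, expressed as fold over VP-16 control. Mean ± SD of three independent experiments.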
Background: In a reporter assay the amount or activity of a reporter protein is the signal.

A short description of data set [3]: Cytotoxicity against osteoblasts after 48 hrs by MTT assay. Conditions: osteoblast. The format is cell-based.
In data set [4] the test system is MDA-MB-231. Description: Induction of apoptosis in human MDA-MB-231 cells assessed as caspase induction at 20 uM after 24 hrs by fluorescence assay. Type of data set: functional, cell-based.
Data set [5] deals with MDA-MB-231. Description: Antiproliferative activity against human estrogen receptor deficient MDA-MB-231 cells after 48 hrs by MTT assay. Type of data set: functional, cell-based. Conditions: MDA-MB-231, 48 h. Put shortly: as §1
In data set [6] the test system is MDA-MB-231. Kind of data set: Induction of apoptosis in human MDA-MB-231 cells assessed as DNA fragmentation at 20 uM after 24 hrs by ELISA. Type of data set: functional, cell-based. A digest of the protocol: (§3)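 BrdU-labelled cells incubated with compound for 24 h. Cells lysed 30 min at rt and spun at 250g for 10 min. Supernatant captured on adsorbed anti-DNA antibody, fixed by microwave 5 min, then probed 90 min with peroxidase anti-BrdU; OD read at 370 nm. Kit positive and negative controls used. Duplicates from two independent experiments.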

In data set [7] the test system is Vero. Kind of data set: Cytotoxicity against african green monkey Vero cells after 48 hrs by MTT assay. The following applies: chlorocebus sabaeus. The format is cell-based.
Data set [8] relates to MDA-MB-231. Description: Induction of apoptosis in human MDA-MB-231 cells assessed as morphological changes at 10 uM after 18 hrs using Hoechst 33342 staining by fluorescent microscopy. The format is functional, cell-based. A digest of the protocol:
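10,000 cells seeded on 18-mm coverslips and grown 24 h. Medium replaced, then cells treated with 10 µM compound for 18 h. Stained with Hoechst 33342 0.5 µg/ml in 4% paraformaldehyde for 30 min at 37 °C. Random fields imaged by fluorescence microscopy; viable versus apoptotic cells judged qualitatively by fluorescence and nuclear fragmentation.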

The target of data set [9] is Estrogen receptor beta (Homo sapiens) (UniProt Q92731). Description: Transactivation of ERbeta expressed in african green monkey COS7 cells at 5 uM after 24 hrs by luciferase reporter gene assay. The format is cell-based. Conditions: COS-7. Put shortly: as §2
Data set [10] has as its system MCF7. Kind of data set: Induction of apoptosis in human MCF7 cells assessed as caspase induction at 20 uM after 24 hrs by fluorescence assay. Type of data set: functional, cell-based. Put shortly:
(§4)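 Caspase kit covering caspases 2, 3, 6, 7, 8, 9 and 10. MCF-7 cells serum-deprived 4 h, then treated with compound for 24 h at various concentrations. DEVD-rhodamine-110 substrate added; released rhodamine-110 fluorescence read at 560 nm. Camptothecin-treated U937 cells served as positive control. Duplicates from two independent experiments.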

The test system of data set [11] is MCF7. Kind of data set: Induction of apoptosis in human MCF7 cells assessed as DNA fragmentation at 20 uM after 24 hrs by ELISA. The format is functional, cell-based. Put shortly:
as §3

The subject of data set [12] is MDA-MB-231. Description: Induction of apoptosis in human MDA-MB-231 cells assessed as DNA fragmentation at 10 uM after 24 hrs by ELISA. The format is functional, cell-based. Put shortly: as §3
For orientation: An ELISA detects its analyte on a solid surface through an enzyme-linked reagent.

In data set [13] the test system is MDA-MB-231. Kind of data set: Induction of apoptosis in human MDA-MB-231 cells assessed as caspase induction at 40 uM after 24 hrs by fluorescence assay. The format is functional, cell-based.
In data set [14] the test system is MCF7. Kind of data set: Induction of apoptosis in human MCF7 cells assessed as DNA fragmentation at 10 uM after 24 hrs by ELISA. The format is functional, cell-based. A digest of the protocol: as §3
Data set [15] has as its target T2, Prostaglandin G/H synthase 2 (Homo sapiens, UniProt P35354).
T2 sequence (P35354 whole entry): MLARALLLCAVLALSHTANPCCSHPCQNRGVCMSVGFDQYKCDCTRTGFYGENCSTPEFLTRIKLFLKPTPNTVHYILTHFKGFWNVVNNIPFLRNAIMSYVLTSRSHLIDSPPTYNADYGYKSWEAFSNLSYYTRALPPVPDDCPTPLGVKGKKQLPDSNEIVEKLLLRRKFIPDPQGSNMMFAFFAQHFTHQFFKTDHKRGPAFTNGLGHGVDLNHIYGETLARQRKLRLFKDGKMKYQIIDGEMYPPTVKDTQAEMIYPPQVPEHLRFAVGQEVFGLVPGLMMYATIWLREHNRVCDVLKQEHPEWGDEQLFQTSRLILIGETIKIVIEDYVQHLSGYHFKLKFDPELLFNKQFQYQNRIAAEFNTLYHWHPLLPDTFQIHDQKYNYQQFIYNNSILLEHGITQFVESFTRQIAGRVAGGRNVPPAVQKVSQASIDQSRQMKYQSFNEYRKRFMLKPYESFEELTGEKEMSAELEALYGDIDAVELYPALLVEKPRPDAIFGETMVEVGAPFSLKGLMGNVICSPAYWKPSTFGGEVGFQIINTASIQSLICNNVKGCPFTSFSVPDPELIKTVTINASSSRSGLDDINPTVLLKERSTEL

Data set [16] deals with MCF7. Description: Induction of apoptosis in human MCF7 cells assessed as caspase induction at 40 uM after 24 hrs by fluorescence assay. The format is functional, cell-based. A digest of the protocol: as §4

Estrogen receptor beta (Homo sapiens), sequence (Q92731 whole entry): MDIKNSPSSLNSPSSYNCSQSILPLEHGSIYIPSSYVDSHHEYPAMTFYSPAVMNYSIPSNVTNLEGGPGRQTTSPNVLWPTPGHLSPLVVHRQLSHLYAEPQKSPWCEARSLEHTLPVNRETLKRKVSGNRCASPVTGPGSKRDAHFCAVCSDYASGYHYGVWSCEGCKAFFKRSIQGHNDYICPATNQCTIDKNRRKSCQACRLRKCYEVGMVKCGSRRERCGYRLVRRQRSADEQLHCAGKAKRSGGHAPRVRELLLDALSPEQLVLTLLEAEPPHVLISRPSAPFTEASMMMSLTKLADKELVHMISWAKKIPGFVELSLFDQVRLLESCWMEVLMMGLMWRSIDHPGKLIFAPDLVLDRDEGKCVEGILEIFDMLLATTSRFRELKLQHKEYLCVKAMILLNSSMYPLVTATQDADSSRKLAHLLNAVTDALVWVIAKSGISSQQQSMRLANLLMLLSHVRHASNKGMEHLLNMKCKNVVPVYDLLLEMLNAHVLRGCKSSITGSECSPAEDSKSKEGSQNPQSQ

Regarding `O=c1oc(-c2ccc(O)cc2)cc(-c2ccc(O)cc2)c1-c1ccccc1`, the IC50 is 14 µM in data set [1] and 26 µM in data set [5]. Also, the result in [2], in data set [4], in data set [9] and in [13] was inactive. Further, the Activity entry in data set [3] and in data set [7] was “Non-toxic” throughout. Also, the result in [6], in data set [8], in data set [10], in data set [11] and in data set [12] was Active.
With `O=c1oc(-c2ccccc2)cc(-c2ccc(O)cc2)c1-c1ccccc1`, the IC50 in [1] was 38 µM; in data set [5], greater than 100 µM.
Take `O=c1oc(-c2ccccc2)cc(-c2ccc(O)cc2)c1-c1ccc(O)cc1`: the IC50 in [1] is 24 µM; in data set [5] it was 27 µM. The outcome in [2], in [4], in [9] and in data set [13] was inactive. Further, the Activity result in data set [3] and in [7] was “Non-toxic” in each case. Also, the outcome in [6], in [8], in [14], in data set [10] and in data set [11] was Active.
`COc1ccc(-c2cc(-c3ccccc3)c(-c3ccc(S(C)(=O)=O)cc3)c(=O)o2)cc1`: in data set [15], the IC50 came out at 0.02 µM.
`COc1ccc(-c2cc(-c3ccccc3)c(-c3ccc(O)cc3)c(=O)o2)cc1`: the IC50 was found to be 14 µM in data set [1] and 17 µM in data set [5]. Further, the result in data set [2], in data set [4], in data set [9], in data set [14], in data set [11] and in data set [13] was inactive. Also, the Activity result in data set [3] and in [7] was “Non-toxic” throughout. Also, the result in [8] and in data set [10] was Active.
`O=c1oc(-c2ccc(OCCN3CCCC3)cc2)cc(-c2ccccc2)c1-c1ccccc1`: the IC50 in data set [1] is 25 µM; in [5] it was 34 µM. In addition, the Activity result in data set [3] and in data set [7] was “Toxic” each time.
For `O=c1oc(-c2ccccc2)cc(-c2ccccc2)c1-c1ccc(OCCN2CCCC2)cc1`, the IC50 in data set [1] is 23 µM; in data set [5], greater than 100 µM.
As to `O=c1oc(-c2ccc(O)cc2)cc(-c2ccccc2)c1-c1ccccc1`, the IC50 in data set [1] was 21 µM; in data set [5], 13 µM. Besides, the Activity entry in data set [3] and in [7] was “Toxic” in each case.
`COc1ccc(-c2cc(-c3ccccc3)oc(=O)c2-c2ccc(OCCN3CCCCC3)cc2)cc1`: the IC50 was found to be 16 µM in [1] and 12 µM in [5]. The Activity result in data set [3] and in data set [7] was “Toxic” in each case.
With `COc1ccc(-c2cc(-c3ccccc3)oc(=O)c2-c2ccc(O)cc2)cc1`, the values for the IC50 in [1] and in [5] were greater than 50 µM and greater than 100 µM, respectively.
Taken in the same sequence, the figures for `O=c1oc(-c2ccccc2)cc(-c2ccccc2)c1-c1ccc(OCCN2CCCCC2)cc1` were greater than 50 µM and greater than 100 µM.
As for `O=c1oc(-c2ccc(O)cc2)cc(-c2ccccc2)c1-c1ccc(O)cc1`, the results for the IC50 in [1] and in data set [5] were 26 µM and greater than 100 µM, respectively.
On to `CC/C(=C(\c1ccccc1)c1ccc(OCCN(C)C)cc1)c1ccccc1` [TAMOXIFEN], for which the IC50 in [1] was found to be 10 µM; in data set [5], 20 µM.
Taken in the same sequence, the figures for `O=c1oc(-c2ccc(OCCN3CCCCC3)cc2)cc(-c2ccccc2)c1-c1ccccc1` were 24 µM and greater than 100 µM.
Take `O=c1oc(-c2ccccc2)cc(-c2ccc(OCCN3CCCC3)cc2)c1-c1ccccc1`: the values for the IC50 in [1] and in data set [5] were 14 µM and 9 µM, respectively. For the same compound, the Activity entry in [3] and in [7] was “Toxic” throughout.
Take `O=c1oc(-c2ccccc2)cc(-c2ccc(OCCN3CCCCC3)cc2)c1-c1ccccc1`: the IC50 in [1] worked out at 26 µM; in [5], 11 µM. Moreover, the Activity result in [3] and in data set [7] was “Toxic” each time.
Consider `O=c1oc(-c2ccccc2)cc(-c2ccccc2)c1-c1ccc(O)cc1`, for which the IC50 is 25 µM in data set [1] and 38 µM in data set [5]. Besides, the outcome in data set [2], in data set [9], in data set [14] and in data set [11] was inactive. Further, the Activity result in data set [3] and in data set [7] was “Non-toxic” throughout. Moreover, the outcome in data set [16] and in [8] was Active.
